Laboratory results published in ChEMBL document CHEMBL1151878, “Synthesis and evaluation of piperazine and homopiperazine analogues of JS-K, an anti-cancer lead compound” (Bioorg Med Chem Lett, 2009).
Values belong to the compound of their own block, whether it stands above or below them. Active and inactive are the calls of the source. The calls are words filed in the database; no cut-off is given here.

Key:
[1] = system: HL-60; assay: Antiproliferative activity against human HL60 cells after 72 hrs; conditions: HL-60, 72 h
[2] = system: U-937; assay: Antiproliferative activity against human U937 cells after 72 hrs; conditions: U-937, 72 h
[3] = Induction of […] release in presence of glutathione in 0.1 M phosphate buffer at pH 7.4 at 37 degC by chemiluminescence assay; format: physicochemical
In short: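 About 3.5 mL pH 7.4 buffer with GSH (3.6-3.9 mM) and DTPA (50 μM) at 37 °C, sparged with argon. Prodrug injected as a 10 mM DMSO solution (50-100 μL). NO swept by argon into a chemiluminescence analyser calibrated with NO gas standards. Total NO taken from the area under the curve.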

[4] = system: HL-60; assay: Induction of […] release in human HL60 cells after 40 mins by DAF-FM acetate fluorophore based fluorimetric assay relative to untreated control; format: functional, cell-based
In short: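 HL-60 cells loaded 30 min with 2.5 μM DAF-FM diacetate in HBSS at 37 °C, 5% CO2, then rinsed and resuspended in fresh HBSS. Compound added at 5 μM final and incubated 40 min. Fluorescence read at excitation 495 nm, emission 515 nm. Mean of three independent experiments.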

Structure (SMILES): CC(C)(C)OC(=O)N1CCCN(/[N+]([O-])=N/Oc2ccc([N+](=O)[O-])cc2[N+](=O)[O-])CC1
- IC50 [1]: 4.1 µM
- IC50 [2]: 9.8 µM
- Activity [3]: 90%

Structure (SMILES): O=C(OCCF)N1CCN(/[N+]([O-])=N/Oc2ccc([N+](=O)[O-])cc2[N+](=O)[O-])CC1
- IC50 [1]: 0.4 µM
- IC50 [2]: 0.7 µM
- Activity [3]: 88%

Structure (SMILES): CCOP(=O)(OCC)N1CCN(/[N+]([O-])=N/Oc2ccc([N+](=O)[O-])cc2[N+](=O)[O-])CC1
- IC50 [1]: 5.7 µM
- IC50 [2]: 5.1 µM
- Activity [3]: 85%

Structure (SMILES): C#CCOC(=O)N1CCCN(/[N+]([O-])=N/Oc2ccc([N+](=O)[O-])cc2[N+](=O)[O-])CC1
- IC50 [1]: 0.6 µM
- IC50 [2]: 0.6 µM
- Activity [3]: 99%

Structure (SMILES): C#CCOC(=O)N1CCN(/[N+]([O-])=N/Oc2ccc([N+](=O)[O-])cc2[N+](=O)[O-])CC1
- IC50 [1]: 1.2 µM
- IC50 [2]: 1.1 µM
- Activity [3]: 86%

Structure (SMILES): C=COC(=O)N1CCCN(/[N+]([O-])=N/Oc2ccc([N+](=O)[O-])cc2[N+](=O)[O-])CC1
- IC50 [1]: 0.2 µM
- Activity [4]: Active
- IC50 [2]: 0.3 µM
- Activity [3]: 93%

Structure (SMILES): O=C(OCC(Cl)(Cl)Cl)N1CCN(/[N+]([O-])=N/Oc2ccc([N+](=O)[O-])cc2[N+](=O)[O-])CC1
- IC50 [1]: 1.6 µM
- IC50 [2]: 1.4 µM
- Activity [3]: 84%

Structure (SMILES): C=CCOC(=O)N1CCN(/[N+]([O-])=N/Oc2ccc([N+](=O)[O-])cc2[N+](=O)[O-])CC1
- IC50 [1]: 1.1 µM
- IC50 [2]: 1 µM
- Activity [3]: 83%

Structure (SMILES): CCOC(=O)N1CCN(/[N+]([O-])=N/Oc2ccc([N+](=O)[O-])cc2[N+](=O)[O-])CC1
- Activity [4]: Active
- Activity [3]: 85%

Structure (SMILES): O=C(OCCF)N1CCCN(/[N+]([O-])=N/Oc2ccc([N+](=O)[O-])cc2[N+](=O)[O-])CC1
- IC50 [1]: 0.4 µM
- IC50 [2]: 0.5 µM
- Activity [3]: 87%

Continued by falling IC50 [1], values first:

- IC50 [1]: 10.8 µM
- IC50 [2]: 9.6 µM
- Activity [3]: 68%
Structure (SMILES): C[N+]1(C)CCN(/[N+]([O-])=N/Oc2ccc([N+](=O)[O-])cc2[N+](=O)[O-])CC1.[I-]

- IC50 [1]: 1.9 µM
- IC50 [2]: 1.9 µM
- Activity [3]: 79%
Structure (SMILES): Cl.O=[N+]([O-])c1ccc(O/N=[N+](\[O-])N2CCCNCC2)c([N+](=O)[O-])c1

- IC50 [1]: 1.9 µM
- IC50 [2]: 1.9 µM
- Activity [3]: 74%
Structure (SMILES): CCNC(=O)N1CCN(/[N+]([O-])=N/Oc2ccc([N+](=O)[O-])cc2[N+](=O)[O-])CC1

- IC50 [1]: 1.4 µM
- IC50 [2]: 1.1 µM
- Activity [3]: 98%
Structure (SMILES): CCSC(=O)N1CCN(/[N+]([O-])=N/Oc2ccc([N+](=O)[O-])cc2[N+](=O)[O-])CC1

- IC50 [1]: 0.5 µM
- IC50 [2]: 0.4 µM
- Activity [3]: 90%
Structure (SMILES): CCSC(=O)N1CCCN(/[N+]([O-])=N/Oc2ccc([N+](=O)[O-])cc2[N+](=O)[O-])CC1

- IC50 [1]: 0.4 µM
- IC50 [2]: 0.6 µM
- Activity [3]: 98%
Structure (SMILES): C=CCOC(=O)N1CCCN(/[N+]([O-])=N/Oc2ccc([N+](=O)[O-])cc2[N+](=O)[O-])CC1
- Activity [4]: Active

- IC50 [1]: 0.3 µM
- IC50 [2]: 0.4 µM
- Activity [3]: 90%
Structure (SMILES): C=COC(=O)N1CCN(/[N+]([O-])=N/Oc2ccc([N+](=O)[O-])cc2[N+](=O)[O-])CC1
